The values that follow come from ChEMBL document CHEMBL1909630, “Azaxanthene based selective glucocorticoid receptor modulators: design, synthesis, and pharmacological evaluation of (S)-4-(5-(1-((1,3,4-thiadiazol-2-yl)amino)-2-methyl-1-oxopropan-2-yl)-5H-chromeno[2,3-b]pyridin-2-yl)-2-fluoro-N,N-dimethylbenzamide (BMS-776532) and its methylene homologue …” (J Med Chem, 2011).

Test [1] addresses T1, Glucocorticoid receptor (Homo sapiens, UniProt P04150).
T1 sequence (P04150 whole entry): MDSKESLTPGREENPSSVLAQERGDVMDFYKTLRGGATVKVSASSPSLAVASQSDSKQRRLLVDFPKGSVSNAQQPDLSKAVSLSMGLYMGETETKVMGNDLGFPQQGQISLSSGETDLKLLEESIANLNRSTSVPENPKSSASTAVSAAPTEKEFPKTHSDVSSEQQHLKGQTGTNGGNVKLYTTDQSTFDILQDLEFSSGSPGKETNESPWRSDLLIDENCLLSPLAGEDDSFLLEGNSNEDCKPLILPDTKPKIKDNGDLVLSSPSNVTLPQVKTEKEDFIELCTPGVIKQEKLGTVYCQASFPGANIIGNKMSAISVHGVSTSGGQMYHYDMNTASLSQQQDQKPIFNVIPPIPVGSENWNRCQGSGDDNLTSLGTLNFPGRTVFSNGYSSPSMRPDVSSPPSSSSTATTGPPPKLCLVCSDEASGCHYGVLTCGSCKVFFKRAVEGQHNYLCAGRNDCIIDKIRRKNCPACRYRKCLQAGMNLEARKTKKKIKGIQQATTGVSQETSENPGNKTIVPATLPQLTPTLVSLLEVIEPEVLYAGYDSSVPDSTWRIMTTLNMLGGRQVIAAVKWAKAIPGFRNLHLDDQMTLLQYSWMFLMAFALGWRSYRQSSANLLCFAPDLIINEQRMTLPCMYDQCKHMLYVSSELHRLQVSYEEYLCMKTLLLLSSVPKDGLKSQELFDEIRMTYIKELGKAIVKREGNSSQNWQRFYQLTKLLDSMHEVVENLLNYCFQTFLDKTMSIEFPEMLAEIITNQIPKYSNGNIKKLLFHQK
Description: Transrepression activity at glucocorticoid receptor alpha in IL-1beta-stimulated human A549 cells assessed as inhibition of NFkappaB-dependent E-selectin transcription by luciferase reporter gene assay. It is filed as cell-based.

The target in a further test is T2, Estrogen receptor (Homo sapiens, UniProt P03372).
T2 sequence (P03372 whole entry): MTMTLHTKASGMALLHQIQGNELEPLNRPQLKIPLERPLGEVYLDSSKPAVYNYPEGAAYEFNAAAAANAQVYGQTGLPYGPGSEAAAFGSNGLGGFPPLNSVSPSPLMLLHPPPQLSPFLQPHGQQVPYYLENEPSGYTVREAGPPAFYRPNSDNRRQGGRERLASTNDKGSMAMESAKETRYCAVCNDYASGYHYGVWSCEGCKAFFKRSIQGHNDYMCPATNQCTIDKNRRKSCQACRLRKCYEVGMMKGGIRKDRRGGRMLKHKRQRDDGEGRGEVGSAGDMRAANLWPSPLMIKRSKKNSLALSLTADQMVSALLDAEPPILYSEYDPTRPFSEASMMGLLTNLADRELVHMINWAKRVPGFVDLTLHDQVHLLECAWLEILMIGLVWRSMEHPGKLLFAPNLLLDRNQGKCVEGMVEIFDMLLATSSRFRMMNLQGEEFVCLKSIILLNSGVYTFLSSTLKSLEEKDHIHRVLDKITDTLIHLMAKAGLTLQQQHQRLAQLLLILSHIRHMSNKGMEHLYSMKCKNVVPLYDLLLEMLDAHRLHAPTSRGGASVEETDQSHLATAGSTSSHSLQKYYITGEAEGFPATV
The test can be described thus: Displacement of fluorescently labeled ligand from ERalpha receptor by fluorescence polarization assay. Summed up: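 Binding was measured by fluorescence polarization competition between compound and a fluorescent ligand for full-length receptor or ligand-binding domain. Values are means of at least two experiments.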

For test [2], the target named is T1, Glucocorticoid receptor. The test can be described thus: Transactivation activity at GR-alpha in human NP1 Hela cells assessed as induction of GAL4-DBD after 20 hrs by luciferase reporter gene assay. Type of test: cell-based. Background: A reporter such as luciferase makes a cellular process visible.
For test [3], the target named is T1, Glucocorticoid receptor. The test can be described thus: Transactivation activity at glucocorticoid receptor alpha human 13D3/Huh7 cells assessed as induction of TAT activity after 4 hrs by spectrophotometry. Type of test: cell-based, Huh-7.
The target in test [4] is T1, Glucocorticoid receptor. Description: Transrepression activity at glucocorticoid receptor alpha in phorbol myristate acetate-stimulated human A549 cells assessed as inhibition of AP1 response element by luciferase reporter gene assay. Type of test: cell-based.
For test [5], the target named is T3, Mineralocorticoid receptor (Homo sapiens, UniProt P08235).
T3 sequence (P08235 whole entry): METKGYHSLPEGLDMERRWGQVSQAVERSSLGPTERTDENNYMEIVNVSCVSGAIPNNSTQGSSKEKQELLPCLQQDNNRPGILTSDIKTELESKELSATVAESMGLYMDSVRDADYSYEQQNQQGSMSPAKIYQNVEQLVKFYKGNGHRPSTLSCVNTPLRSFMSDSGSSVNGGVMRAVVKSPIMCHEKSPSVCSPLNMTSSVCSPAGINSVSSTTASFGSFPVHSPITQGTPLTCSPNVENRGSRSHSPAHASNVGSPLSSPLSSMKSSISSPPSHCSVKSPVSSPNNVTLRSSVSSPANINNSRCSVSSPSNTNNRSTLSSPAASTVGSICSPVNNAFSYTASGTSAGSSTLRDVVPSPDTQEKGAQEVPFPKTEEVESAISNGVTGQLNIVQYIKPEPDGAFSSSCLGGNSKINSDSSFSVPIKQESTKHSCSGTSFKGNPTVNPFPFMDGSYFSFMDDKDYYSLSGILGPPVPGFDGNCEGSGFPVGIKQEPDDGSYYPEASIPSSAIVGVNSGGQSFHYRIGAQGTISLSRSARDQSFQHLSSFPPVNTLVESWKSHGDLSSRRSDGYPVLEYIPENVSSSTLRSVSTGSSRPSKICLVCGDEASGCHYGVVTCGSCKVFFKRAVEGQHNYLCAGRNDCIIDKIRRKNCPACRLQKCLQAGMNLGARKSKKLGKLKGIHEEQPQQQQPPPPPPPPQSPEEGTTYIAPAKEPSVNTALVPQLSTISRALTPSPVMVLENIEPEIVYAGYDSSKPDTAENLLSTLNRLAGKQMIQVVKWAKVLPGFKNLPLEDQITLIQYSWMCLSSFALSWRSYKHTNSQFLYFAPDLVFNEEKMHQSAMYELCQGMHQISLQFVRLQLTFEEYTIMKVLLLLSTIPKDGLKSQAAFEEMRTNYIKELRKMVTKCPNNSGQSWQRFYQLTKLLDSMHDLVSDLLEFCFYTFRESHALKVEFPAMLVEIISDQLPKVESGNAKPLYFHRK
The test can be described thus: Agonist activity at human mineralocorticoid receptor expressed in human A549 cells by fluorescence polarization assay. It is filed as functional, cell-based. Background: Polarisation of emitted light reports the rotation of a fluorescent probe.

For test [6], the target named is T1, Glucocorticoid receptor. The test can be described thus: Displacement of GS-red from glucocorticoid receptor by fluorescence polarization assay.
Another test concerns the target T4, Progesterone receptor (Homo sapiens, UniProt P06401).
T4 sequence (P06401 whole entry): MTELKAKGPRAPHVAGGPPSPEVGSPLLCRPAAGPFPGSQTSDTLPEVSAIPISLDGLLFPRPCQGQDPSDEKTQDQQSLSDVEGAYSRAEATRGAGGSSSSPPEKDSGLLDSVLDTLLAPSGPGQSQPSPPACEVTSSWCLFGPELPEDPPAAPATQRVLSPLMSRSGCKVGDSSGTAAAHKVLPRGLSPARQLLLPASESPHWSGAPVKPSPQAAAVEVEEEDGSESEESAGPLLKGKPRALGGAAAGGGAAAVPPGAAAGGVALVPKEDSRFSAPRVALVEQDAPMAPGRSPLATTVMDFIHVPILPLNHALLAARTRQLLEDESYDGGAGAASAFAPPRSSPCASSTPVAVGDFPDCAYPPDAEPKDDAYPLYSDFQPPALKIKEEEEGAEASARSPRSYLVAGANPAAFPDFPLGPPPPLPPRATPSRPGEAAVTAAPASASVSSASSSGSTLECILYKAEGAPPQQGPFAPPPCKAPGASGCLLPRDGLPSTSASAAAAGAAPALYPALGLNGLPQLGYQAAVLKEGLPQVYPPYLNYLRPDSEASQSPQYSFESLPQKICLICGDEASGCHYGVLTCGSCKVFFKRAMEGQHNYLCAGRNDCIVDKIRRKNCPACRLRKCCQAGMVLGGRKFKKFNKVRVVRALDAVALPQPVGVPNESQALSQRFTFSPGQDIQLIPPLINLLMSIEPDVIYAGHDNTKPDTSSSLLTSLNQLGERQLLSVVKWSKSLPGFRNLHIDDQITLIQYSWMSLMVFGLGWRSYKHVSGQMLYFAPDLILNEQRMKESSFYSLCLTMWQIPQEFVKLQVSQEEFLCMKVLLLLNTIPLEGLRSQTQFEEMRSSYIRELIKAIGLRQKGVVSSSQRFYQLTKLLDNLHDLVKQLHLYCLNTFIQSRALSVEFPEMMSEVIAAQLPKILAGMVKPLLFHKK
The test can be described thus: Displacement of fluorescently labeled ligand from progesterone receptor by fluorescence polarization assay.

Test [7] concerns the target T1, Glucocorticoid receptor. Description: Transactivation activity at GR-alpha in human NP1 Hela cells assessed as inhibition of GAL4-DBD after 20 hrs by luciferase reporter gene assay. Type of test: cell-based.

On to `CN(C)C(=O)c1ccc(-c2ccc3c(n2)Oc2ccccc2[C@@H]3C(C)(C)C(=O)Nc2nncs2)cc1`, for which the EC50 (as a rule, the concentration needed to bring the measured effect to its halfway point) on Glucocorticoid receptor [1] is 4.6 nM; on Glucocorticoid receptor [2], 89 nM; on Glucocorticoid receptor [3], 22.7 nM; on Glucocorticoid receptor [4], 12.2 nM; in test [5], more than 5000 nM; on Glucocorticoid receptor [7], 42.7 nM. Also, the Ki (in general, the equilibrium dissociation constant of an inhibitor or competing ligand from its target) was more than 75000 nM on Estrogen receptor, 1.74 nM at Glucocorticoid receptor [6] and 1230 nM on Progesterone receptor.
